IDH1 mut inh – inhibitors of IDH1 R132H reductase, primary screen, biochemical, plate reader, single point; diaphorase/resazurin fluorescence, 60 min; inhibition, % at 10 µM; hit rate 0.18% among 70,000; in the data active means inhibition above about 34%; inconclusive means no clear call, values can overlap the other calls; inactive means below about 11%
T cruzi growth-1 – T. cruzi intracellular proliferation inhibitors, primary screen, cell-based, beta-gal Tulahuen parasites, NIH3T3 host, luminescence; hit rate 5.9% among 77,000; T. cruzi beta-gal in NIH3T3, GalScreen luminescence, 90 h; inhibition, % at 8.34 µM;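 active means mean inhibition above about 93%, with at least 55% of replicates each passing it, limit read from the data, passing the limit was not always enough; inconclusive means only one of those two conditions holds; inactive means neither condition holds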
KDM4C inh – inhibitors of GASC-1 (KDM4C) histone demethylase, primary screen, biochemical, single concentration HTS. Lysine-specific demethylase 4C (Homo sapiens), Q9H3R0. GST-KDM4C 2-372, H3K9me3 peptide, LANCE TR-FRET. inhibition, % at 12.5 µM. hit rate 0.15% among 96,000. AID 720574, 2013;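 active means mean replicate inhibition above about 25%, with at least 55% of replicates also reaching it, limit read from the data, passing the limit was not always enough; inconclusive means only one of those two conditions met; inactive means neither condition met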
Target sequence (Q9H3R0 2-372 limits assumed): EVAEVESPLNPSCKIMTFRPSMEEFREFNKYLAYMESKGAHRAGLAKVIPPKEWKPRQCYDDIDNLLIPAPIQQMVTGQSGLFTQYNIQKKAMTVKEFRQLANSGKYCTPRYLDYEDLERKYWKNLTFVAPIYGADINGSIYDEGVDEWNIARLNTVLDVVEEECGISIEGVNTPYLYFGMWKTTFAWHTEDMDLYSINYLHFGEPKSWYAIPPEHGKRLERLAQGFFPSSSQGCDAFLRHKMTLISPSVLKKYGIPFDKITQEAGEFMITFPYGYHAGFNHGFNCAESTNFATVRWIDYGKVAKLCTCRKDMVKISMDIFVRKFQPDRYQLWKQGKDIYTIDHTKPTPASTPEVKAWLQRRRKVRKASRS
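System: N-terminal GST-fused human GASC-1 (KDM4C) fragment, residues 2-372; amount: enzyme final amount 10 nM; incubation: reaction 30 min RT, detection step 1 h RT; medium: HEPES buffer, pH 7.5, plus ascorbate; technique: LANCE TR-FRET, Eu antibody, ULight-streptavidin, EDTA, ex 340 nm, em 618/671 nm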
T cruzi growth-2 – T. cruzi intracellular proliferation inhibitors, confirmation, cell-based, NIH3T3 host, beta-gal parasite, luminescence, cherry-pick | hit rate 72% among 5,600 | shares compounds with T cruzi growth-1 | T. cruzi beta-gal in NIH3T3, GalScreen luminescence, 90 h | inhibition, % at 8.35 µM;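 active means mean replicate inhibition above about 95% and at least 55% of replicates individually reaching it, limit read from the data; inconclusive means only one of the two criteria is met; inactive means neither criterion is met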
T cruzi growth-3 – inhibitors of intracellular T. cruzi replication, confirmation, NIH3T3 host cells, beta-gal parasites, cherry-pick, set 2; shares compounds with T cruzi growth-1; T. cruzi beta-gal in NIH3T3, GalScreen luminescence, 90 h; inhibition, % at 2.09 µM; hit rate 21% among 5,600;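 active means mean inhibition above about 95%, with at least 55% of replicates also reaching it, limit read from the data; inconclusive means meets just one of the two conditions; inactive means meets neither condition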
NIH3T3 tox – cytotoxicity in mouse NIH/3T3 fibroblasts, confirmation, cytotoxicity control for T. cruzi proliferation inhibitor project, cell-based, cherry-pick, single point; AID 651742, 2012; NIH/3T3 viability, CellTiter-Glo ATP luminescence, 90 h; shares compounds with T cruzi growth-1; cytotoxicity (signal decrease), % at 8.35 µM; hit rate 14% among 5,600;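 active means mean signal decrease across replicates above about 35% based on untreated-well scatter, with enough replicates individually passing, limit read from the data; inconclusive means no rule stated though some were filed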
NIH3T3 tox 2 – NIH/3T3 fibroblast cytotoxicity, confirmation, cytotoxicity control, cell-based, cherry-pick, single point, set 2. NIH/3T3 viability, CellTiter-Glo ATP luminescence, 90 h. hit rate 56% among 5,600. inhibition, % at 24.9 µM. shares compounds with T cruzi growth-1. AID 651744, 2012;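 active means mean loss of cell viability signal at or above a set limit, and enough replicates individually reaching it; inconclusive means meets only the mean limit or only the replicate share; inactive means meets neither condition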
Hits are given with their value; . = inactive; ? = inconclusive; / = not tested or not shown. The sample as a whole holds a higher share of hits than the screen did.

SMILES | IDH1 mut inh | T cruzi growth-1 | KDM4C inh | T cruzi growth-2 | T cruzi growth-3 | NIH3T3 tox | NIH3T3 tox 2
C[C@@H]1CN([C@@H](C)CO)C(=O)c2cc(NC(=O)C3CCCCC3)ccc2O[C@@H](C)CCCCO[C@@H]1CN(C)S(=O)(=O)c1ccc(Cl)cc1 | / | ? | . | 105 | . | . | .
COc1ccccc1CNC(=O)C[C@H]1CC[C@H]2[C@@H](COC[C@H](O)CN2Cc2ccccc2)O1 | / | / | . | / | / | / | /
C[C@H](CO)N1C[C@H](C)[C@H](CN(C)C(=O)Nc2ccc(F)cc2)Oc2ccc(NS(=O)(=O)c3ccccc3)cc2CC1=O | / | / | . | / | / | / | /
OC[C@@H]1[C@H](c2ccc(/C=C/c3ccccc3)cc2)[C@@H]2CN(Cc3ccncc3)CCCCN12 | / | 120.7 | . | 107.2 | ? | ? | 104.0
CS(=O)(=O)N(CC(=O)Nc1ccc(Cl)c(Cl)c1)c1ccc(Br)cc1 | . | / | / | / | / | / | /
COc1ccc(S(=O)(=O)NCC2CCCO2)cc1-c1nnc2c3ccccc3c(C)nn12 (stereo unspecified) | . | / | / | / | / | / | /
C[C@H]1CCCCO[C@@H](CN(C)S(=O)(=O)c2cccs2)[C@@H](C)CN([C@@H](C)CO)C(=O)c2cc(NC(=O)Nc3ccc(C(F)(F)F)cc3)ccc2O1 | . | ? | . | 96.5 | 109.9 | . | .
COc1ccc(S(=O)(=O)N2CCCCN3[C@H](CO)[C@@H](c4ccc(C#CC5CC5)cc4)[C@@H]3C2)cc1 | / | 117.0 | . | 108.6 | . | . | 55.3
COc1ccc(S(=O)(=O)N(C)C[C@H]2Oc3cc(C4=CCCC4)ccc3S(=O)(=O)N([C@@H](C)CO)C[C@@H]2C)cc1 | . | . | . | / | / | / | /
CC(=O)c1cccc(NC(=O)C(C)NS(=O)(=O)c2ccc(F)cc2)c1 (stereo unspecified) | . | / | / | / | / | / | /
CC(C)C#Cc1ccc2c(c1)O[C@@H](CN(C)Cc1ccccn1)[C@@H](C)CN([C@@H](C)CO)S2(=O)=O | / | . | / | / | / | / | /
C[C@@H]1CCCCO[C@H](CN(C)Cc2ccc(C(F)(F)F)cc2)[C@@H](C)CN([C@H](C)CO)C(=O)c2cc(NS(=O)(=O)c3ccc(Cl)cc3)ccc2O1 | . | 111 | . | 105 | . | . | 104
CC(C)CC#Cc1ccc2c(c1)O[C@@H](CN(C)Cc1ccc3c(c1)OCO3)[C@@H](C)CN([C@@H](C)CO)S2(=O)=O | . | . | . | / | / | / | /
C[C@@H]1CN([C@H](C)CO)C(=O)Cc2cc(NC(=O)Nc3ccccc3)ccc2O[C@@H]1CN(C)Cc1ccc(Cl)c(Cl)c1 | / | 102 | . | 108 | . | . | 104
COc1ccc(C#Cc2ccc([C@H]3[C@H]4CN(Cc5ccncc5)CCCCN4[C@H]3CO)cc2)cc1 | / | . | . | / | / | / | /
CCC(=O)N(C)C[C@@H]1Oc2cc(C#CCC3CCCC3)ccc2S(=O)(=O)N([C@H](C)CO)C[C@@H]1C | . | 105.4 | . | 107.0 | . | . | 97.3
CC(C)(C)c1ccc(OCC(=O)Nc2cccc(C(=O)O)c2)cc1 | . | / | / | / | / | / | /
C[C@@H]1CN([C@H](C)CO)C(=O)c2cccc(NC(=O)Nc3ccc(C(F)(F)F)cc3)c2O[C@@H]1CN(C)Cc1ccccc1 | / | . | . | / | / | / | /
COc1ccc(-c2nnc3c4ccccc4c(C)nn23)cc1S(=O)(=O)NC(C)c1ccccc1 (stereo unspecified) | . | / | / | / | / | / | /
O=C(C[C@H]1CC[C@@H](NC(=O)Nc2ccc3c(c2)OCO3)[C@H](CO)O1)NCCCN1CCOCC1 | . | . | . | / | / | / | /
Cc1noc(C)c1NC(=O)Nc1ccc2c(c1)C(=O)N([C@H](C)CO)C[C@@H](C)[C@H](CN(C)Cc1ccc(C(F)(F)F)cc1)OCCCC[C@H](C)O2 | . | ? | . | 114 | . | . | 69
Cc1cc(Br)c(NC(=O)CSc2ncn(-c3ccccc3)n2)cc1C | . | / | / | / | / | / | /
COc1c(S(=O)(=O)N2CCCN(S(=O)(=O)c3ccc(Cl)c(Cl)c3OC)CC2)ccc(Cl)c1Cl | . | / | / | / | / | / | /
C/C=C/c1ccc2c(c1)O[C@H](CN(C)C(=O)Nc1cccc(F)c1)[C@@H](C)CN([C@@H](C)CO)S2(=O)=O | . | . | . | / | / | / | /
Cc1noc(C)c1S(=O)(=O)Nc1cccc2c1O[C@H](CN(C)Cc1ccc(-c3ccccc3)cc1)[C@H](C)CN([C@@H](C)CO)C2=O | . | 100.0 | . | . | . | . | .
SMILES | IDH1 mut inh | T cruzi growth-1 | KDM4C inh | T cruzi growth-2 | T cruzi growth-3 | NIH3T3 tox | NIH3T3 tox 2
COc1cc(NC(=S)NC(=O)C(C)Oc2ccc(Cl)cc2Cl)c(OC)cc1Cl (stereo unspecified) | . | / | / | / | / | / | /
CNC[C@@H]1Oc2ncc(C#CC3CCCC3)cc2C(=O)N([C@@H](C)CO)C[C@@H]1C | . | . | . | / | / | / | /
Cc1ccc(S(=O)(=O)NC(C(=O)Oc2cc3oc(=O)cc(-c4ccccc4)c3cc2Cl)C(C)C)cc1 (stereo unspecified) | . | / | / | / | / | / | /
N#C[C@@H]1[C@H](c2ccc(-c3ccccc3)cc2)[C@H](CO)N1C(=O)Cc1ccccc1 | / | ? | . | 103 | . | . | .
Cc1ccc(S(=O)(=O)N(C)CC(=O)Nc2ccc(C)cc2C)cc1 | . | / | / | / | / | / | /
Cc1ccc(S(=O)(=O)N(C)C[C@H]2OCCCC[C@H](C)Oc3ccc(NS(=O)(=O)c4ccccc4)cc3C(=O)N([C@H](C)CO)C[C@H]2C)cc1 | / | ? | . | / | / | / | /
COc1cc(NC(=O)COc2c(Cl)c(C)c(Cl)c(C)c2Cl)c(OC)cc1Cl | . | / | / | / | / | / | /
COc1ccc(C#Cc2ccc3c(c2)O[C@@H](CN(C)C(=O)Nc2cccc(OC)c2)[C@H](C)CN([C@@H](C)CO)S3(=O)=O)cc1 | / | . | / | / | / | / | /
N#C[C@H]1[C@H](c2ccc(-c3ccccc3F)cc2)[C@H](CO)N1C(=O)C1CC1 | / | . | . | / | / | / | /
O=C(Cc1ccccn1)N1CC(=O)N2[C@H](CO)[C@H](c3ccc(C#CC4CCCC4)cc3)[C@@H]2C1 | / | / | . | / | / | / | /
